In brackets after ≈: the same amount, converted by molar mass. Activity calls are given as the source filed them. The rule behind the calls is not given here.
Key:
Glycine max = assay: Inhibition of soybean LOX assessed as reduction in conversion of sodium linoleate to 13-hydroperoxylinoleic acid at 1 x 10^-4 M relative to control
Summary of the method: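 Soybean lipoxygenase incubated at room temperature with sodium linoleate (0.1 mM) and test compound (DMSO stocks); formation of 13-hydroperoxylinoleic acid read at 234 nm. Single-point screening at 1 × 10^-4 M; IC50 from several concentrations. At least triplicate.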

[1] = Growth inhibition of human SW620 cells after 72 hrs by MTT assay; format: functional, cell-based; details: SW-620, 72 h
Summary of the method: (§1)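 Modified NCI DTP protocol: cells in DMEM with 10% FBS, 2 mM glutamine, antibiotics, 37 °C, 5% CO2; seeded 1 × 10^4 to 3 × 10^4 cells/ml on day 0, exposed to five 10-fold dilutions (10^-8 to 10^-4 M) for 72 h; solvent control. MTT read-out; quadruplicate points in three experiments; IC50 by linear regression of growth percentages bracketing 50%.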

[2] = Growth inhibition of human MIAPaCa2 cells after 72 hrs by MTT assay; format: functional, cell-based; details: MIA PaCa-2, 72 h
MCF7 [3] = assay: Induction of apoptosis in human MCF7 cells assessed as increase in number of necrotic cells at 0.31 uM after 72 hrs by Annexin-V FITC/propidium iodide staining based flow cytometry; format: functional, cell-based
Summary of the method: (§2)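 MCF-7 treated 0.31 µM for 72 h, DMSO control. Washed cells at 1 × 10^6 per 100 µl Annexin V binding buffer, stained FITC Annexin V plus PI 15 min room temperature in dark; 10 000 cells by flow cytometry (ex 488, em 530/580 nm). Viable, early apoptotic, late apoptotic/necrotic and necrotic fractions; three experiments, Duncan test.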

[4] = Growth inhibition of mouse L1210 cells after 72 hrs by MTT assay; format: functional, cell-based; details: L1210, 72 h
MCF7 [5] = assay: Induction of apoptosis in human MCF7 cells assessed as increase in number of late apoptotic/necrotic cells at 0.31 uM after 72 hrs by Annexin-V FITC/propidium iodide staining based flow cytometry; format: functional, cell-based; summary of the method: as §2
[6] = Growth inhibition of human HeLa cells after 72 hrs by MTT assay; format: functional, cell-based
MCF7 [7] = assay: Induction of apoptosis in human MCF7 cells assessed as increase in cleaved PARP-1 expression at 0.31 uM after 72 hrs by immunoblot method; format: functional, cell-based
Summary of the method: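 MCF-7 treated at 0.31 µM for up to 72 h, controls DMSO and 1 µM doxorubicin. Lysates (CelLytic M with protease inhibitors), BCA quantification; 5 µg protein on 4-20% gels, nitrocellulose transfer, milk block; anti-PARP-1 (1:1000), GAPDH loading control (1:5000) overnight 4 °C, HRP anti-rabbit 1:2000, ECL detection; three independent experiments.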

[8] = Cell cycle arrest in human MCF7 cells assessed as decrease in G1 population at 0.31 uM after 24 hrs by propidium iodide staining based flow cytometry; format: functional
Summary of the method: (§3)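 MCF-7 grown in EMEM with 10% FBS, L-glutamine, pyruvate, insulin; treated 0.31 µM for 24 h, DMSO (0.022%) vehicle control. Cells ethanol-fixed (70%, 24 h, -20 °C), RNase A 20 µg/ml 30 min 37 °C, PI 5.5 µg/ml 10 min dark; 20 000 cells by flow cytometry; G1, S, G2/M fractions; three independent experiments, Newman-Keuls test.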

[9] = Growth inhibition of human MCF7 cells after 72 hrs by MTT assay; format: functional, cell-based; details: MCF7, 72 h; summary of the method: as §1
[10] = Antioxidant activity assessed as DPPH radical scavenging activity at 100 uM after 20 mins relative to control; format: functional
Summary of the method: (§4)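 Compound in DMSO added to DPPH in absolute ethanol, 0.1 mM final; absorbance at 517 nm after 20 and 60 min at room temperature. At least triplicate.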

[11] = Growth inhibition of human NCI-H460 cells after 72 hrs by MTT assay; format: functional, cell-based; details: NCI-H460, 72 h; summary of the method: as §1
MCF7 [12] = assay: Potency index, ratio of ciplatin IC50 to compound IC50 for human MCF7 cells; format: functional
[13] = Growth inhibition of human Molt4/C8 cells after 72 hrs by MTT assay; format: functional, cell-based; details: MOLT-4, 72 h
[14] = Cell cycle arrest in human MCF7 cells assessed as increase in G2/M population at 0.31 uM after 24 hrs by propidium iodide staining based flow cytometry; format: functional; summary of the method: as §3
[15] = Growth inhibition of human CEM cells after 72 hrs by MTT assay; format: functional, cell-based; details: CCRF-CEM
Enterococcus faecalis [16] = assay: Antibacterial activity against vancomycin susceptible Enterococcus faecalis ATCC 29212 after 18 hrs by serial microdilution broth assay; format: functional; details: ATCC 29212, 18 h
Summary of the method: (§5)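 Broth microdilution MIC per EUCAST for aerobic bacteria in Mueller-Hinton broth, serial dilution 1000 to 0.78125 µg/ml from 10 mg/ml DMSO stocks. Inoculum from trypticase soy broth cultures (18 h, 37 °C), set to 0.5 McFarland in PBS pH 7.4, diluted 1:10. 18 h aerobic incubation at 35 °C in dark, then TTC 0.5 mg/ml for 3 h, HCl-isopropanol, A490. MIC = lowest concentration giving 50% inhibition versus untreated; duplicates.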

Staphylococcus aureus [17] = assay: Antibacterial activity against methicillin sensitive Staphylococcus aureus ATCC 25213 after 18 hrs by serial microdilution broth assay; format: functional; details: ATCC 25213, 18 h; summary of the method: as §5
Bacillus spizizenii = assay: Antibacterial activity against Bacillus subtilis ATCC 6633 after 18 hrs by serial microdilution broth assay; format: functional; details: ATCC 6633, 18 h; summary of the method: as §5
Pseudomonas aeruginosa [18] = assay: Antibacterial activity against Pseudomonas aeruginosa ATCC 9027 after 18 hrs by serial microdilution broth assay; format: functional; details: ATCC 9027, 18 h
Summary of the method: (§6)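 EUCAST-based broth microdilution in Mueller-Hinton broth. Glycerol stock cultures grown in trypticase soy broth 18 h at 37 °C; inoculum in PBS pH 7.4 at 0.5 McFarland, diluted 1:10 in broth. Compounds from DMSO stocks, 1000 to 0.78125 µg/ml; 18 h aerobic, 35 °C, dark. TTC 0.5 mg/ml added, 3 h, then HCl/isopropanol, A490. MIC = lowest concentration giving 50% inhibition vs untreated; duplicates, averaged.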

Bacillus cereus = assay: Antibacterial activity against Bacillus cereus ATCC 11778 after 18 hrs by serial microdilution broth assay; format: functional; details: ATCC 11778, 18 h; summary of the method: as §5
Candida albicans = assay: Antifungal activity against Candida albicans ATCC 90028 after 18 hrs by serial microdilution broth assay; format: functional; details: ATCC 90028, 18 h
Summary of the method: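 Yeast microdilution in RPMI 1640 with glutamine plus 2% glucose, 1000 to 0.78125 µg/ml from 10 mg/ml DMSO stocks. Growth read with XTT (10 mg/ml) mixed 7:1 with menadione (1 mg/ml in acetone), absorbance at 540 nm. MIC taken as lowest concentration giving 50% growth inhibition versus untreated cells; tests in duplicate.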

Pseudomonas aeruginosa [19] = assay: Antibacterial activity against Pseudomonas aeruginosa ATCC 27853 after 18 hrs by serial microdilution broth assay; format: functional; details: ATCC 27853, 18 h; summary of the method: as §5
[20] = Hemolytic activity against human RBC at 100 ug/ml after 1 hr relative to control; format: ADME, cell-based, Erythrocyte; details: red blood cells (RBC), read-out: Activity
Staphylococcus aureus [21] = assay: Antibacterial activity against methicillin sensitive Staphylococcus aureus ATCC 25923 after 18 hrs by serial microdilution broth assay; format: functional; details: ATCC 25923, 18 h; summary of the method: as §6
Pseudomonas aeruginosa [22] = assay: Antibacterial activity against multi-drug resistant Pseudomonas aeruginosa MFBF after 18 hrs by serial microdilution broth assay; format: functional; summary of the method: as §6
Enterococcus faecalis [23] = assay: Antibacterial activity against vancomycin resistant Enterococcus faecalis MFBF 11419 after 18 hrs by serial microdilution broth assay; format: functional; details: MFBF 11419, 18 h; summary of the method: as §6
Bacillus pumilus = assay: Antibacterial activity against Bacillus pumilus NCTC 8241 after 18 hrs by serial microdilution broth assay; format: functional; details: NCTC 8241, 18 h; summary of the method: as §5
[24] = Antioxidant activity assessed as DPPH radical scavenging activity at 100 uM after 60 mins relative to control; format: functional; summary of the method: as §4
Escherichia coli = assay: Antibacterial activity against Escherichia coli ATCC 10535 after 18 hrs by serial microdilution broth assay; format: functional; details: ATCC 10535, 18 h; summary of the method: as §5
Staphylococcus aureus [25] = assay: Antibacterial activity against methicillin resistant Staphylococcus aureus MFBF 10682 after 18 hrs by serial microdilution broth assay; format: functional; details: MFBF 10682, 18 h; summary of the method: as §6
[26] = Cytotoxicity against HEK cells assessed as reduction in cell viability at 12.5 to 200 ug/ml after 24 hrs by MTT assay; format: toxicity, cell-based; details: human, hek293, 24 h
Summary of the method: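 HEK 293 cells, 5 × 10^3 per well, treated next day for 24 h with compound (range within 200 to 1.5625 µg/ml). MTT 0.5 mg/ml in DMEM/10% FBS, 4 h at 37 °C, 5% CO2; formazan in DMSO, A570. Viability as percent of untreated control; triplicates, three independent experiments.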

[27] = Antioxidant activity assessed as inhibition of AAPH-induced linoleic acid lipid peroxidation at 1 x 10^-4 M by UV-absorbance method relative to control; format: functional
Summary of the method: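 Linoleic acid peroxidation: 16 mM sodium linoleate dispersion in 0.05 M phosphate buffer pH 7.4 at 37 °C under air, initiated by AAPH (40 mM solution); compound at 1 × 10^-4 M; oxidation followed at 234 nm. At least triplicate.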

Staphylococcus aureus [28] = assay: Antibacterial activity against methicillin resistant Staphylococcus aureus MFBF 10679 after 18 hrs by serial microdilution broth assay; format: functional; details: MFBF 10679, 18 h; summary of the method: as §6
Staphylococcus aureus [29] = assay: Antibacterial activity against Staphylococcus aureus ATCC 6538 after 18 hrs by serial microdilution broth assay; format: functional; details: ATCC 6538, 18 h; summary of the method: as §5
[30] = Growth inhibition of human MCF7 cells by alamar blue assay; format: functional

Row | Compound | inhibition (Glycine max) | IC50 [1] | IC50 [2] | IC50 [4] | IC50 [6] | IC50 [9] | Activity [10] | IC50 [11] | IC50 [13] | IC50 [15] | MIC50 (Enterococcus faecalis [16]) | MIC50 (Staphylococcus aureus [17]) | MIC50 (Bacillus spizizenii) | MIC50 (Pseudomonas aeruginosa [18]) | MIC50 (Bacillus cereus) | MIC50 (Candida albicans) | MIC50 (Pseudomonas aeruginosa [19]) | hemolysis at 1 h, 100 ug/ml [20] | MIC50 (Staphylococcus aureus [21]) | MIC50 (Pseudomonas aeruginosa [22]) | further results
1 | COc1cc(NC(C)CCCNC(=O)NNC(=O)Nc2ccc(F)cc2)c2ncccc2c1 (stereo not given) | 31.9% | > 100 µM | ≥ 250 µM | 104 µM | ≥ 250 µM | 0.31 µM | 7.6% | > 100 µM | ≥ 250 µM | 118 µM |  |  |  |  |  |  |  |  |  |  | Activity (MCF7 [3]): Active; Activity (MCF7 [5]): Active; Activity (MCF7 [7]): Active; Activity [8]: Active; Ratio IC50 (MCF7 [12]): 42; Activity [14]: Active
2 | COc1cc(NC(C)CCCNC(=O)Nc2ccc(C(F)(F)F)cc2)c2ncccc2c1 (stereo not given) | 22.4% | 22 µM | 8.4 µM | 7.4 µM | 8.3 µM | 1.9 µM | 38.9% | 24 µM | 20 µM | 14 µM | > 100 µg/mL | 50 µg/mL (≈ 112 µM) | > 100 µg/mL | 100 µg/mL (≈ 224 µM) | > 100 µg/mL | > 100 µg/mL | 25 µg/mL (≈ 56 µM) | 7.85% | 35 µg/mL (≈ 78.4 µM) | 150 µg/mL (≈ 336 µM) | MIC50 (Enterococcus faecalis [23]): > 100 µg/mL; MIC50 (Bacillus pumilus): > 100 µg/mL; Activity [24]: 36.4%; MIC50 (Escherichia coli): > 100 µg/mL; MIC50 (Staphylococcus aureus [25]): > 100 µg/mL; Activity [26]: Non-Toxic; inhibition [27]: 67%; MIC50 (Staphylococcus aureus [28]): > 100 µg/mL; MIC50 (Staphylococcus aureus [29]): 25 µg/mL (≈ 56 µM)
3 | COc1cc(NC(C)CCCNC(=O)Nc2ccc(Br)cc2)c2ncccc2c1 (stereo not given) | 37.1% | 23 µM | 23 µM | 18 µM | 20 µM | 2.6 µM | 46.2% | 30 µM | 25 µM | 23 µM | > 100 µg/mL | > 100 µg/mL | 25 µg/mL (≈ 54.7 µM) | 100 µg/mL (≈ 219 µM) | 50 µg/mL (≈ 109 µM) | > 100 µg/mL | 25 µg/mL (≈ 54.7 µM) | < 1% | > 100 µg/mL | 100 µg/mL (≈ 219 µM) | MIC50 (Enterococcus faecalis [23]): > 100 µg/mL; MIC50 (Bacillus pumilus): 100 µg/mL (≈ 219 µM); Activity [24]: 46.4%; MIC50 (Escherichia coli): > 100 µg/mL; MIC50 (Staphylococcus aureus [25]): > 100 µg/mL; Activity [26]: Non-Toxic; inhibition [27]: 80.4%; MIC50 (Staphylococcus aureus [28]): > 100 µg/mL; MIC50 (Staphylococcus aureus [29]): 50 µg/mL (≈ 109 µM)
4 | COc1cccc2c1C(=O)c1c(O)c3c(c(O)c1C2=O)C[C@@](O)(C(=O)CO)C[C@@H]3O[C@H]1C[C@H](N)[C@H](O)[C@H](C)O1 [DOXORUBICIN] |  |  |  |  |  |  |  |  |  |  |  |  |  |  |  |  |  |  |  |  | IC95 [30]: 1 µM
